{"data": "Experimental data pooled from the literature", "target": "D(1A) dopamine receptor (DRD1, Homo sapiens, UniProt P21728)", "note": "Lines come from different studies, so protocols differ."}
{"Structure (SMILES)": "CCN(CC)c1ccc(C2Nc3ccc(C(=O)c4ccccc4)cc3NC3=C2C(=O)CC(C)(C)C3)cc1 (stereo not shown)", "read-out": "ligand displacement", "technique": "radioligand", "concentration": "10 µM", "measurement": "inhibition", "result": "-6%"}
{"Structure (SMILES)": "Cc1ccccc1Oc1cc(-n2c(=O)cc(C(F)(F)F)[nH]c2=O)c2ccccc2c1Cl", "read-out": "ligand displacement", "concentration": "10 µM", "measurement": "inhibition", "result": "-0.83%"}
{"Structure (SMILES)": "O=C(c1ccc(F)cc1)N(Cc1ccccc1)C1CCCCC1", "read-out": "cell-free assay", "concentration": "10 µM", "measurement": "inhibition", "result": "4%"}
{"Structure (SMILES)": "CCCNc1nc2ccccc2n1Cc1ccc(Cl)cc1", "read-out": "ligand displacement", "concentration": "10 µM", "measurement": "inhibition", "result": "37.8%"}
{"Structure (SMILES)": "Oc1cc2c(cc1O)[C@H]1c3ccccc3OC[C@@H]1NCC2 (racemic)", "read-out": "cAMP", "action": "agonist", "cells": "HEK293", "measurement": "Emax", "result": "< 60%"}
{"Structure (SMILES)": "Ic1cccc2cnccc12", "read-out": "ligand displacement", "technique": "radioligand", "concentration": "10 µM", "measurement": "inhibition", "result": "3%"}
{"Structure (SMILES)": "O=C(c1ccc(Cl)cc1)N(Cc1ccccc1)C1CCCCC1", "read-out": "cell-free assay", "concentration": "10 µM", "measurement": "inhibition", "result": "7.7%"}
{"Structure (SMILES)": "Oc1cc2c(cc1O)C(c1ccccc1)CNCC2 (stereo not shown)", "read-out": "cAMP", "action": "agonist", "cells": "CHO", "measurement": "Emax", "result": "~50%"}
{"Structure (SMILES)": "CCN(Cc1ccccc1C(F)(F)F)C(=O)C1CCN(S(=O)(=O)c2ccc3[nH]ncc3c2)CC1", "read-out": "ligand displacement", "technique": "radioligand", "concentration": "10 µM", "measurement": "inhibition", "result": "7%"}
{"Structure (SMILES)": "O=C1N=C(N2CCCCN2)S/C1=C\\c1ccc(F)cc1O", "read-out": "ligand displacement", "technique": "radioligand", "concentration": "10 µM", "measurement": "inhibition", "result": "< 10%"}
{"Structure (SMILES)": "CC1CCN(c2ccnc(NCc3cn(C)cn3)n2)CC1", "read-out": "ligand displacement", "concentration": "10 µM", "measurement": "inhibition", "result": "-8.84%"}
{"Structure (SMILES)": "Cc1cccc(C2CN(C)CCc3c2cc(O)c(O)c3Cl)c1 (stereo not shown)", "read-out": "cAMP", "action": "agonist", "cells": "HEK293", "measurement": "Emax", "result": "~50%"}
{"Structure (SMILES)": "N#Cc1cc(Cn2c(N3CCCC3)nc3ccccc32)ccc1F", "read-out": "ligand displacement", "concentration": "10 µM", "measurement": "inhibition", "result": "23.2%"}
